For assay [1], the target named is POU domain, class 5, transcription factor 1 (Homo sapiens) (UniProt Q01860). Description: Activation of Oct3/4 (unknown origin) expressed in HEK293 cells after 72 hrs by luciferase reporter gene assay relative to control. In kind it is cell-based. The procedure, abridged: (§1)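 HEK293 cells stably carrying luciferase under a human Oct3/4 promoter (HEK-Oct3/4), or NCCIT cells lentivirally transduced with an Oct3/4 transcriptional response element reporter (NCCIT-Oct3/4, kept under 400 ng/mL puromycin). Cells seeded at 100,000/well for 24 h, then treated with compound. Lysed for 10 min at 37°C, luciferin/ATP mix added, read after 3 min. Signal given as percent of control cells; at least five independent experiments.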
A general note: A reporter such as luciferase makes a cellular process visible.

For assay [2] the target is unchanged. Kind of assay: Activation of Oct3/4 (unknown origin) expressed in human HEK293 cells after 48 hrs by luciferase reporter gene assay relative to control. The format is cell-based. In short, it runs like this:
as §1

Assay [3] has as its system HEK293. Description: Increase of Oct3/4 expression in human HEK293 cells after 72 hrs by immunoblotting. The format is functional, cell-based. In short, it runs like this:
(§2)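 Immunoblot. Compound-treated cells lysed in urea lysis buffer (6 M urea, 0.5% Triton X-100, protease/phosphatase inhibitors). 40 µg total protein run on 10% SDS-PAGE. Probed with Oct3/4, Nanog or Lin28 antibodies, with vinculin or β-actin as loading control. Primary antibody 1:1000 overnight at 4°C, secondary 1:10,000 for 1 h at RT; ECL detection.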
(In general: Immunoblotting shows a protein as a band on a membrane.)

Assay [4] concerns the target POU domain, class 5, transcription factor 1 (Homo sapiens) (UniProt Q01860). Kind of assay: Activation of Oct3/4 (unknown origin) expressed in HEK293 cells assessed as accumulation of Nanog after 72 hrs by immunoblotting. The format is cell-based. The procedure, abridged:
as §2

The test system of assay [5] is HEK293. Description: Increase of Oct3/4 gene expression in human HEK293 cells after 72 hrs by RT-PCR analysis. In kind it is functional, cell-based. The procedure, abridged:
(§3)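 qRT-PCR of pluripotency-related genes in compound-treated HEK293 cells or primary human skin fibroblasts, against an endogenous control gene. Values normalized to DMSO-treated cells as mean ± SD of quadruplicates, representative of two independent experiments.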

In assay [6] the target is POU domain, class 5, transcription factor 1 (Homo sapiens) (UniProt Q01860). Kind of assay: Activation of Oct3/4 (unknown origin) expressed in HEK293 cells assessed as increase of Nanog gene expression after 72 hrs by RT-PCR analysis. The format is cell-based. In short, it runs like this:
as §3

Assay [7] has the same target. Kind of assay: Activation of Oct3/4 (unknown origin) expressed in HEK293 cells assessed as increase of Sox2 gene expression after 72 hrs by RT-PCR analysis. The format is cell-based. In short, it runs like this: as §3
For assay [8] the target is unchanged. Description: Activation of Oct3/4 (unknown origin) expressed in HEK293 cells assessed as increase of Lin28 gene expression after 72 hrs by RT-PCR analysis. The format is cell-based. In short, it runs like this:
as §3

For assay [9] the target is unchanged. Description: Activation of Oct3/4 (unknown origin) expressed in HEK293 cells assessed as […] of Rex1 gene expression after 72 hrs by RT-PCR analysis. In kind it is cell-based. In short, it runs like this: as §3
Assay [10] has the same target. Description: Activation of Oct3/4 (unknown origin) transcriptional activity expressed in human NCCIT cells after 72 hrs by luciferase reporter gene assay relative to control. The format is cell-based. The procedure, abridged: as §1
For assay [11] the target is unchanged. Kind of assay: Activation of Oct3/4 (unknown origin) transcriptional activity expressed in human NCCIT cells at 20 uM by luciferase reporter gene assay relative to control. The format is cell-based. The following applies: TDE = time-dependent effect. In short, it runs like this: as §1
For assay [12] the target is unchanged. Kind of assay: Activation of Oct3/4 (unknown origin) expressed in human NCCIT cells assessed as accumulation of Nanog after 72 hrs by immunoblotting. In kind it is cell-based. The procedure, abridged:
as §2

The target is the same in assay [13]. Description: Activation of Oct3/4 (unknown origin) expressed in human NCCIT cells at 5 uM after 72 hrs by luciferase reporter gene assay relative to control. The format is cell-based.
Assay [14] shares this target. Description: Activation of Oct3/4 (unknown origin) expressed in human NCCIT cells at 20 uM after 2 hrs by luciferase reporter gene assay relative to control. The format is cell-based.
Assay [15] shares this target. Kind of assay: Activation of Oct3/4 (unknown origin) expressed in human HeLa cells after 72 hrs by luciferase reporter gene assay relative to control. The format is cell-based.
Assay [16] shares this target. Kind of assay: Activation of Oct3/4 (unknown origin) expressed in human HeLa cells assessed as accumulation of Nanog after 72 hrs by immunoblotting. In kind it is cell-based. The procedure, abridged:
as §2

In assay [17] the test system is Fibroblast. Kind of assay: Increase of Oct3/4 gene expression in human fibroblasts after 48 hrs by RT-PCR analysis relative to control. The format is functional. In short, it runs like this:
as §3

Assay [18] has as its target POU domain, class 5, transcription factor 1 (Homo sapiens) (UniProt Q01860). Kind of assay: Activation of Oct3/4 in human fibroblasts assessed as increase of Lin28 gene expression after 48 hrs by RT-PCR analysis relative to control. In short, it runs like this: as §3
Assay [19] shares this target. Kind of assay: Activation of Oct3/4 in human fibroblasts assessed as increase of Rex1 gene expression after 48 hrs by RT-PCR analysis relative to control. The procedure, abridged:
as §3

Assay [20] shares this target. Description: Activation of Oct3/4 in human fibroblasts assessed as increase of Nanog gene expression after 48 hrs by RT-PCR analysis relative to control. The procedure, abridged:
as §3

The target is the same in assay [21]. Kind of assay: Activation of Oct3/4 in human fibroblasts assessed as repression of N-cadherin gene expression after 48 hrs by RT-PCR analysis relative to control. The procedure, abridged: as §3
Assay [22] has the same target. Description: Activation of Oct3/4 in human fibroblasts assessed as increase of Lin28 protein expression after 72 hrs by immunoblotting relative to control. In short, it runs like this:
as §2

The target is the same in assay [23]. Kind of assay: Activation of Oct3/4 in human fibroblasts assessed as increase of Nanog protein expression after 72 hrs by immunoblotting relative to control. In short, it runs like this: as §2
The target is the same in assay [24]. Description: Activation of Oct3/4 in human fibroblasts assessed as co-expression of Oct3/4 and Sox2 after 5 days by immunocytochemistry analysis. The procedure, abridged:
(§4)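 Primary human fibroblasts seeded at 10,000 cells/well on Geltrex. After 24 h, treated for 5 days in DMEM/F12 with 20% knockout serum replacement, 10 ng/mL bFGF and 1 mM β-mercaptoethanol. Fixed in 4% PFA, blocked with 5% goat serum/0.3% Triton. Stained overnight at 4°C for Oct3/4 (1:400), Nanog (1:1000), Sox2 (1:100) or Klf4 (1:100), then Alexa 594/488 secondary for 1 h.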

The target is the same in assay [25]. Kind of assay: Activation of Oct3/4 in human fibroblasts assessed as co-expression of Nanog and Klf4 after 5 days by immunocytochemistry analysis. The procedure, abridged: as §4
Assay [26] has as its system Fibroblast. Kind of assay: Induction of endogenous cellular parameters in human fibroblasts assessed as increase in ALP-FITC signal using propidium iodide staining after 5 days. In kind it is functional, cell-based.
For assay [27], the target named is POU domain, class 5, transcription factor 1 (Homo sapiens) (UniProt Q01860). Kind of assay: Activation of Oct3/4 (unknown origin) expressed in HEK293 cells at 20 uM after 72 hrs by luciferase reporter gene assay relative to control. The format is cell-based. The procedure, abridged: as §1
For assay [28] the target is unchanged. Kind of assay: Activation of Oct3/4 (unknown origin) expressed in HEK293 cells at 40 uM after 72 hrs by luciferase reporter gene assay relative to control. In kind it is cell-based. In short, it runs like this:
as §1

Calls of active or inactive are those of the source. The calls are words filed in the database; no cut-off is given here.

Here are results for 17 compounds from ChEMBL document CHEMBL3593191, “Ethyl 2-((4-Chlorophenyl)amino)thiazole-4-carboxylate and Derivatives Are Potent Inducers of Oct3/4” (2015).

POU domain, class 5, transcription factor 1 (Homo sapiens), sequence (Q01860 whole entry, the tested form may be a part): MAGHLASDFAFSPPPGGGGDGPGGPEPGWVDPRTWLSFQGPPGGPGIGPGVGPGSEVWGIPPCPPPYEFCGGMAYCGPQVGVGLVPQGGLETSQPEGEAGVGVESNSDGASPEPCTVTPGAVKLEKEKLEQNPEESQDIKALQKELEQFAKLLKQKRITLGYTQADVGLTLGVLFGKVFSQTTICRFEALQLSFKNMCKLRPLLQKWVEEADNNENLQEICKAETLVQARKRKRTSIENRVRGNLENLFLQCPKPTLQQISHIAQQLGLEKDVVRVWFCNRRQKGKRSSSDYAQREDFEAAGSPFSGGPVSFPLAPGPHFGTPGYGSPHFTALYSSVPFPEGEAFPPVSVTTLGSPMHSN

Consider `CCOC(=O)c1csc(Nc2ccccc2)n1`, for which the result in assay [1] was Active.

On to `CCOC(=O)c1csc(Nc2ccc(Nc3nc(C(=O)OCC)cs3)cc2)n1`, for which, in assay [1], the result was inactive.

In the case of `CCOC(=O)c1csc(Nc2cccc(F)c2)n1`, the result in [1] was Active.

`C=CCNc1nc(C(=O)OCC)cs1`: in [1], the result was inactive.

On to `CCOC(=O)c1csc(Nc2cccc(Cl)c2)n1`, for which, in assay [1], the result was Active.

For `CCOC(=O)c1csc(NCc2ccccc2)n1`, in assay [1], the outcome was inactive.

On to `CCOC(=O)c1csc(Nc2ccc(Cl)c(Cl)c2)n1`, for which the outcome in assay [1] was Active.

Take `CCOC(=O)c1csc(Nc2ccc(Cl)cc2Cl)n1`: in [1], the result was Active.

With `CCOC(=O)c1csc(NC(C)=O)n1`, the result in assay [1] was inactive.

In the case of `O=C(O)c1csc(Nc2ccc(Cl)cc2Cl)n1`, the outcome in assay [1] was inactive.

`CCOC(=O)c1csc(N)n1`: in assay [1], the result was inactive.

Take `CCOC(=O)c1csc(Nc2ccc(Cl)cc2)n1`: the outcome in assay [1], in [4], in [5], in assay [6], in [7] and in [9] was Active. In addition, the outcome in assay [12], in assay [13], in assay [14], in [21], in assay [22] and in assay [23] was Active. The outcome in assay [24], in assay [25] and in [26] was Active. Moreover, the result in assay [2] and in [8] was inactive. In addition, the Activity entry in [3] was “Dose-dependent effect”; in [10] it was “Dose-dependent effect”; in assay [11] it was “tde”; in assay [15], “Dose-dependent effect”; in assay [16], “Dose-dependent effect”. The fold change (FC) stood at 4 in [10]; 15 in assay [17]; 20 in assay [18]; 30 in assay [19]; 2 in assay [20]; 2 in assay [27]. Moreover, the fold change (FC) in assay [28] was found to be 3.5.

In the case of `CN(C)CCCNC(=O)c1csc(Nc2ccc(Cl)cc2)n1`, the outcome in [1] was inactive.

In the case of `O=C(O)c1csc(Nc2cccc(Cl)c2)n1`, the result in [1] was inactive.

Take `O=C(O)c1csc(Nc2ccc(Cl)cc2)n1`: in assay [1], the result was inactive.

Turning to `CCCCNc1nc(C(=O)OCC)cs1`, in [1], the result was inactive.

As to `O=C(O)c1csc(Nc2cc(Cl)ccc2Cl)n1`, the outcome in assay [1] was inactive.
